Measured values pooled from the literature.
Each line is one published result; the experiments were not run side by side.

`O=C(O)c1ccccc1NCc1ccco1` has an inhibition of 82% (human PBMC; cell migration; 10 µM).
`O=C(O)C(Cl)Cl` gave an IC50 of > 50 µM (HCT-15; cell growth or viability, MTT; 72 h).
The IC50 of `NS(=O)(=O)c1cc(C(=O)O)c(NCc2ccco2)cc1Cl` is reported as ~1 µM (human PBMC; cell migration, inhibitor).
With `O=C(Oc1ccc(Br)cc1)[c-]1cccc1.[Fe+2].c1cc[cH-]c1` the IC50 was 353 µM (MCF-10A; cell growth or viability, MTT; 72 h).
With `O=C(c1cc(Cl)c(Cl)[nH]1)c1c(O)cccc1O` the IC50 was 1.3 µg/mL (MDCK; cell growth or viability, MTT; 72 h).
For `O=C(O)c1cc(S(=O)(=O)NCc2ccco2)c(Cl)cc1N1CCCCC1`, the inhibition was 42% (human PBMC; cell migration; 10 µM).
For `Cc1cc(C)c(N2CCN(c3c(C)cc(C)cc3C)C2=[Se])c(C)c1`, the IC50 was 10.2 µM (HCT-15; cell growth or viability, MTT; 72 h).
`O=C(O)CCCc1ccc(N(CCCl)CCCl)cc1` has an IC50 of > 50 µM (MCF-10A; cell growth or viability, CCK-8; 48 h).
`CN1CCCN=C1/C=C/c1cccs1` gave an inhibition of 76% (human PBMC; cell migration; 10 µM).
`CCCCCCCCCCCCCCCC[N+](C)(C)C` gave an IC50 of 9 µM (MDCK; cell growth or viability, MTT).
The IC50 of `N[C@@H](Cc1ccc(N(CCCl)CCCl)cc1)C(=O)O` is reported as > 50 µM (MCF-10A; cell growth or viability, CCK-8; 48 h).
For `CCCCCCc1ccc(O)cc1O`, the inhibition was 57% (human PBMC; cell migration; 10 µM).
`COc1cc2c3c(n(CCCNCCO)c(=O)c2cc1OC)-c1cc2c(cc1C3=O)OCO2` has a GI50 of 0.02 µM (HOP-62; cell growth or viability).
For `O=C(Oc1ccc(-n2cccc2)cc1)[c-]1cccc1.[Fe+2].c1cc[cH-]c1`, the IC50 was 1.8 µM (MCF-10A; cell growth or viability, MTT; 72 h).
The IC50 of `[Se]=c1n(C2CCCCC2)ccn1C1CCCCC1` is reported as 14.2 µM (HCT-15; cell growth or viability, MTT; 72 h).
For `Cn1cncc1[C@@](N)(c1ccc(Cl)cc1)c1ccc2c(c1)c(-c1cccc(Cl)c1)cc(=O)n2C`, the IC50 was 9.78 µM (CAL-27; cell growth or viability; 72 h).
